Experimental data published in the M2OR odorant receptor database.
Numbering of substitutions follows the chain as printed.

Experiments:
Settings in all cases: stereoisomer not certain
[1] = system: T1, O5AP2 A105T
T1 sequence (whole entry): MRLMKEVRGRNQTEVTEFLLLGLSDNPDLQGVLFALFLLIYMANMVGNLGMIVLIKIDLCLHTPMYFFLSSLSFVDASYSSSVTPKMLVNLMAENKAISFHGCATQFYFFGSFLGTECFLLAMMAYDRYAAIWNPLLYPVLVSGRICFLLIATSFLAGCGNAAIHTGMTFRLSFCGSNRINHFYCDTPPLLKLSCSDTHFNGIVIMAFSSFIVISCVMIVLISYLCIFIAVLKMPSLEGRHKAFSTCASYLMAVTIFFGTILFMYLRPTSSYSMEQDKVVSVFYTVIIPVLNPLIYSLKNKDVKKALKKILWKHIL
Method in brief: (§1)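 Values were gathered from published papers (main text and supplementary material), with extra details requested from the original authors when needed, and checked for typos and inconsistencies. Each receptor–molecule pair is called responsive (active) if the original authors judged the measured signal statistically different from baseline, and non-responsive (inactive) otherwise. Assay methods varied by source, often transient mammalian cell-line luciferase assays. Recorded details include cell line, G-protein, co-transfected protein and tags.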

[2] = system: T2, O5AU1
T2 sequence (whole entry): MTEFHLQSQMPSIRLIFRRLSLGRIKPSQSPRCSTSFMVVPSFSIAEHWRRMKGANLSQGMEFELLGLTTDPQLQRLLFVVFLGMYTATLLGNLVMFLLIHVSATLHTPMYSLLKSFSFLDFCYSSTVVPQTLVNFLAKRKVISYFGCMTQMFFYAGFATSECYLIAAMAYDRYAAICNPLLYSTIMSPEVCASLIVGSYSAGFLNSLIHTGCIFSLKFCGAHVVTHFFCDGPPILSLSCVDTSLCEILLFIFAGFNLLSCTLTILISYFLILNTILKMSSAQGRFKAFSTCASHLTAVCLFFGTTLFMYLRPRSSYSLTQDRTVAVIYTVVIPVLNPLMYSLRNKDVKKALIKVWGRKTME
Method in brief: as §1

[3] = system: T3, O5H14
T3 sequence (whole entry): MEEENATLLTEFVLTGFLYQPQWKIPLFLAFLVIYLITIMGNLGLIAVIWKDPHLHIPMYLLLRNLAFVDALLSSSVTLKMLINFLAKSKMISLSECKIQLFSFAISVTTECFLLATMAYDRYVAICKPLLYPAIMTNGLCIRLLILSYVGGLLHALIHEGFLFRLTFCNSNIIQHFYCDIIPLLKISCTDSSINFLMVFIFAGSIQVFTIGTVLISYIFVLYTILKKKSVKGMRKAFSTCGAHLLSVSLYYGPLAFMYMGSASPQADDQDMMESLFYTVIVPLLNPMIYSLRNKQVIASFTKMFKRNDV
Method in brief: as §1

[4] = system: T4, O5H15 V108I S148T T167S
T4 sequence (whole entry): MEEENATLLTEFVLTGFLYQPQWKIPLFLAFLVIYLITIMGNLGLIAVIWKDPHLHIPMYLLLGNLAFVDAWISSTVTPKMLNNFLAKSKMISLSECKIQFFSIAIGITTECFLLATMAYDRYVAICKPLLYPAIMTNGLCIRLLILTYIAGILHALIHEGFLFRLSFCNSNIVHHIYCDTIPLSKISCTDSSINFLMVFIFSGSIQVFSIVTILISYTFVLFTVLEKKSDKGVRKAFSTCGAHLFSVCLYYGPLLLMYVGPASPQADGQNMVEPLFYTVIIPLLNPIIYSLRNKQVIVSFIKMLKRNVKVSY
Method in brief: as §1

[5] = system: T5, O6C65 T222A
T5 sequence (whole entry): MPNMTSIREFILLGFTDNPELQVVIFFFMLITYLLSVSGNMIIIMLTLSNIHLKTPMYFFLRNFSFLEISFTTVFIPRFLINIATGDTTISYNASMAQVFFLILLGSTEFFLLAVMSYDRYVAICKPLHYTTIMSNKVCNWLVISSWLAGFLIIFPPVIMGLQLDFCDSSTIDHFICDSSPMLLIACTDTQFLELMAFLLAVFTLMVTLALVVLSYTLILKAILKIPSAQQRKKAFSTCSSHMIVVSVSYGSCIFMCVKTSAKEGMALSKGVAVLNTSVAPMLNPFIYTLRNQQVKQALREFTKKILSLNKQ
Method in brief: as §1

[6] = system: T6, O6C70 L181P
T6 sequence (whole entry): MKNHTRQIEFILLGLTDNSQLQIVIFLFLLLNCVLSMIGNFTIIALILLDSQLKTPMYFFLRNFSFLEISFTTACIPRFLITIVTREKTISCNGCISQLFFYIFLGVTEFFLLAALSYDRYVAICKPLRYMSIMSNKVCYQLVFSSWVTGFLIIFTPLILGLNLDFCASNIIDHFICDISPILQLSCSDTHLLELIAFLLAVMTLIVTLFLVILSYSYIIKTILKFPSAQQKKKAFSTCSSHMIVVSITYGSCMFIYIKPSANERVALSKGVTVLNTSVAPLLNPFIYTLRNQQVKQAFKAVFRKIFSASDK
Method in brief: as §1

[7] = system: T7, O7E24 S193F P242S
T7 sequence (whole entry): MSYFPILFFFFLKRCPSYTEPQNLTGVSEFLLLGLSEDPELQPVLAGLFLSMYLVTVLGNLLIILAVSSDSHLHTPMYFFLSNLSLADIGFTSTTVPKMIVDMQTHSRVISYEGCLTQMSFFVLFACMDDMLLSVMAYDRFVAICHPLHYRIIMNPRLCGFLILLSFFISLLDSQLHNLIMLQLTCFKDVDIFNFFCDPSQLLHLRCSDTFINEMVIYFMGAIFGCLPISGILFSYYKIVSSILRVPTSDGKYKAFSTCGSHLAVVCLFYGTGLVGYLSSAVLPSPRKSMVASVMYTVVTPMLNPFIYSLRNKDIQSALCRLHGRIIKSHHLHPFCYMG
Method in brief: as §1

[8] = system: T8, O7E24
T8 sequence (whole entry): T7 sequence (whole entry) with F193S
Method in brief: as §1

[9] = biological target: T9, OR10A2 (Homo sapiens) (UniProt Q9H208)
T9 sequence (whole entry): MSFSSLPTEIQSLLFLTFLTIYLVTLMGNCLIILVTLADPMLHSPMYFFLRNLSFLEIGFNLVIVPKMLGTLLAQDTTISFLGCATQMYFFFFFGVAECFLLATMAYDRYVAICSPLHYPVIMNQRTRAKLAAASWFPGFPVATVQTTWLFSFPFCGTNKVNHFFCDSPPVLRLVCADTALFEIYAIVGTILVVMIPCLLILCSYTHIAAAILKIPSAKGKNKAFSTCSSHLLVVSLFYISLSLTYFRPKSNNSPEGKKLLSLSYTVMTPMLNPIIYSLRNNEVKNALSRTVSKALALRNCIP
Method in brief: as §1

[10] = biological target: T10, OR10A3 (Homo sapiens) (UniProt P58181)
T10 sequence (whole entry): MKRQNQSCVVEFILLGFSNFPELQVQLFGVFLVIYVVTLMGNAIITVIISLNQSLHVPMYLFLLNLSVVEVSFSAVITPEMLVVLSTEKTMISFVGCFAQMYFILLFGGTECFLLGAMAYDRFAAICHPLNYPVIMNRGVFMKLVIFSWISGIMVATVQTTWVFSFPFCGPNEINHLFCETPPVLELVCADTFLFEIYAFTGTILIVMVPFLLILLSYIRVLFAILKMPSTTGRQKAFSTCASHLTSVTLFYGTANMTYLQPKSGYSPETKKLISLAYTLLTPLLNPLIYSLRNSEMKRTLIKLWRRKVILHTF
Method in brief: as §1

[11] = biological target: T11, OR10A4 (Homo sapiens) (UniProt Q9H209)
T11 sequence (whole entry): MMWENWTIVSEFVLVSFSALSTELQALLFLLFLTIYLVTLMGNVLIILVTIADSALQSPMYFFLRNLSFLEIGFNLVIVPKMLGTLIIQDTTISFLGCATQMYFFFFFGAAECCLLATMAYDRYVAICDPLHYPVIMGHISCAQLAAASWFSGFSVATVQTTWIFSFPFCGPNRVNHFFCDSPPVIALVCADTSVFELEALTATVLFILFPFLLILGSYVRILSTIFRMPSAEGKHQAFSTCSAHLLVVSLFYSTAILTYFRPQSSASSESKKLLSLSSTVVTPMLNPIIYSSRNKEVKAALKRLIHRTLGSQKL
Method in brief: as §1

[12] = biological target: T12, OR10A5 (Homo sapiens) (UniProt Q9H207)
T12 sequence (whole entry): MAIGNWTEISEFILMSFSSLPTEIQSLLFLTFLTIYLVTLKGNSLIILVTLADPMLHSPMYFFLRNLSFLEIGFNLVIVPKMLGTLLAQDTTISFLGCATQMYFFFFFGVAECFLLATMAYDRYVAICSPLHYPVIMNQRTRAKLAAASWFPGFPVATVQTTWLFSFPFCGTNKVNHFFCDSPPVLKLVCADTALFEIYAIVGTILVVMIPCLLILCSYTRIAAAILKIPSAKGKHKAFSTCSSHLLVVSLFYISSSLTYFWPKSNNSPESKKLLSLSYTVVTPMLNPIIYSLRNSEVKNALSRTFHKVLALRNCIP
Method in brief: as §1

[13] = biological target: T13, OR10A6 (Homo sapiens) (UniProt Q8NH74)
T13 sequence (whole entry): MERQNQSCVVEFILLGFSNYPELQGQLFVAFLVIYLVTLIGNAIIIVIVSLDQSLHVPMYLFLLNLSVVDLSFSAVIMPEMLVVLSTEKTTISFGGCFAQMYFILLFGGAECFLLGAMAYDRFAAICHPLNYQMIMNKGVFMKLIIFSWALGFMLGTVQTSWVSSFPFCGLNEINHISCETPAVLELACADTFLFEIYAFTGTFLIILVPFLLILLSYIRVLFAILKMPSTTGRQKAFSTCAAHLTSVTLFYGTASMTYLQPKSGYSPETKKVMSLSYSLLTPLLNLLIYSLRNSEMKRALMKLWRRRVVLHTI
Method in brief: as §1

[14] = biological target: T14, OR10A7 (Homo sapiens) (UniProt Q8NGE5)
T14 sequence (whole entry): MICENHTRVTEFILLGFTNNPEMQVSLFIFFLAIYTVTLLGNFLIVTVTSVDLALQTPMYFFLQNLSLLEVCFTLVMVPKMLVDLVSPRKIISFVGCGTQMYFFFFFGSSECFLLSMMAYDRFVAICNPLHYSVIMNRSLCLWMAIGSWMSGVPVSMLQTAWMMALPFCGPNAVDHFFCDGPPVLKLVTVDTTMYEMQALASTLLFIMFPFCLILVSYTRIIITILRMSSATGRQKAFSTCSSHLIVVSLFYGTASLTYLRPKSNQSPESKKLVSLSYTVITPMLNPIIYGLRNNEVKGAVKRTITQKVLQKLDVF
Method in brief: as §1

[15] = biological target: T15, OR10AD1 (Homo sapiens) (UniProt Q8NGE0)
T15 sequence (whole entry): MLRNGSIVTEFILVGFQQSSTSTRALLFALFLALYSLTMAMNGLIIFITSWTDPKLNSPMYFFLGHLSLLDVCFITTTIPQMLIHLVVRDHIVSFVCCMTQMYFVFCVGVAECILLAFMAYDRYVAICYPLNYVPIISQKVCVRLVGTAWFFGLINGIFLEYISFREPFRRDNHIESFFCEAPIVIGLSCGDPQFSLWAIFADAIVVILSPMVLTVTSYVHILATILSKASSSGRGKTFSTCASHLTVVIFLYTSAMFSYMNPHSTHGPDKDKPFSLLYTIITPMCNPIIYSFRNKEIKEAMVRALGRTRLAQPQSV
Method in brief: as §1

[16] = biological target: T16, OR10AG1 (Homo sapiens) (UniProt Q8NH19)
T16 sequence (whole entry): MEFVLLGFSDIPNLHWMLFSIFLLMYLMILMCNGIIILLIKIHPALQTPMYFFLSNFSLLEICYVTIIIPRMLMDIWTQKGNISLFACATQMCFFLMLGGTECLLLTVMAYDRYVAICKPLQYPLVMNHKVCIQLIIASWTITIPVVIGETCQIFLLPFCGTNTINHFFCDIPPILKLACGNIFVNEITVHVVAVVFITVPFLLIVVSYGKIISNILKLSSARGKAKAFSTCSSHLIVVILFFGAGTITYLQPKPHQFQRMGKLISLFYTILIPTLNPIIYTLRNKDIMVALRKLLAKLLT
Method in brief: as §1

[17] = biological target: T17, OR10C1 (Homo sapiens) (UniProt Q96KK4)
T17 sequence (whole entry): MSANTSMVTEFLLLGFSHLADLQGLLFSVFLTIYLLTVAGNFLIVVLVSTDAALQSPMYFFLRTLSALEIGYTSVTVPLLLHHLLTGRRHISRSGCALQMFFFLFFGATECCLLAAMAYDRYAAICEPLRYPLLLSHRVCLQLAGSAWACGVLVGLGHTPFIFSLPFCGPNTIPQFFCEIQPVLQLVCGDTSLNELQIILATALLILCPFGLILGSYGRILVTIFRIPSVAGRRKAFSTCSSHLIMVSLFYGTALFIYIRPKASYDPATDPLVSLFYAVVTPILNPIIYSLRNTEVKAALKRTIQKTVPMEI
Method in brief: as §1

[18] = biological target: T18, OR10D3 (Homo sapiens) (UniProt Q8NH80)
T18 sequence (whole entry): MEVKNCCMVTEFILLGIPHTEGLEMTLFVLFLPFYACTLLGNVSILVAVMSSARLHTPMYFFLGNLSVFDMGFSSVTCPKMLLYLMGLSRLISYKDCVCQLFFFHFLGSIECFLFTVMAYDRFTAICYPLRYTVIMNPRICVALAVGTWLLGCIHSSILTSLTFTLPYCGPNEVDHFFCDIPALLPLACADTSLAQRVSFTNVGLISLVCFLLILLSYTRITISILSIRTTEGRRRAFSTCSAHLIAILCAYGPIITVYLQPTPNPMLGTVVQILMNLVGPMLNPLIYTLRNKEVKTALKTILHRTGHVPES
Method in brief: as §1

Measured: odorant receptor agonist call

CCC1OC(=O)C(O)=C1C (stereo not drawn)
inactive: [1] | [2] | [3] | [4] | [5] | [6] | [7] | [8] | [9] | [10] | [11] | [12] | [13] | [14] | [15] | [16] | [17] | [18]
